Data: ChEMBL document CHEMBL2440113, “Synthesis, radiofluorination, and in vivo evaluation of novel fluorinated and iodinated radiotracers for PET imaging and targeted radionuclide therapy of melanoma” (J Med Chem, 2013)

Assays:
Liver [1] = assay: Biodistribution in liver of C57BL/6J mouse harboring mouse B16-Bl6 cells at 9 to 12 MBq, iv after 3 hrs by PET analysis; assay type: ADME, organism-based; conditions: in vivo
Method in brief: (§1)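 Ex vivo dissection in B16Bl6-bearing C57BL/6J mice (3x10⁵ cells s.c. right shoulder), done at day 10 or 14 after implantation. The ¹⁸F tracer was given i.v. at 9-12 MBq. Mice were killed by CO₂ at 1, 2 or 3 h. Tumor, organs and tissues were excised, weighed and gamma-counted, then decay-corrected and expressed as %ID/g. n=3-6 per group; mean ± SD.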

Blood [2] = assay: Biodistribution in blood of C57BL/6J mouse harboring mouse B16-Bl6 cells at 9 to 12 MBq, iv after 1 hr by PET analysis; assay type: ADME, organism-based; conditions: in vivo; method in brief: as §1
Spleen [3] = assay: Biodistribution in spleen of C57BL/6J mouse harboring mouse B16-Bl6 cells at 9 to 12 MBq, iv after 3 hrs by PET analysis; assay type: ADME, organism-based; conditions: in vivo; method in brief: as §1
Stomach = assay: Biodistribution in stomach of C57BL/6J mouse harboring mouse B16-Bl6 cells at 9 to 12 MBq, iv after 1 hr by PET analysis; assay type: ADME, organism-based; conditions: in vivo; method in brief: as §1
Zone of skin = assay: Biodistribution in skin of C57BL/6J mouse harboring mouse B16-Bl6 cells at 9 to 12 MBq, iv after 3 hrs by PET analysis; assay type: ADME, organism-based; conditions: in vivo; method in brief: as §1
Mus musculus [4] = assay: Ratio of drug level in tumor to bone in C57BL/6J mouse harboring mouse B16-Bl6 cells at 9 to 12 MBq, iv after 3 hrs by PET analysis; conditions: in vivo
Mus musculus [5] = assay: Biodistribution in tumor of C57BL/6J mouse harboring mouse B16-Bl6 cells at 9 to 12 MBq, iv after 3 hrs by PET analysis; assay type: ADME, organism-based, Neoplasm; conditions: in vivo
Method in brief: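 Ex vivo biodistribution. C57BL/6J mice bearing subcutaneous B16Bl6 tumours (3x10⁵ cells, shoulder), day 10 or 14, received [18F]tracer iv (9-12 MBq). They were killed by CO₂ at 1, 2 or 3 h. Tumours and organs were excised, weighed and gamma-counted. Results are decay-corrected % ID/g; ratios are tumour over tissue. n=3-6 per group; mean ± SD.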

Lung = assay: Biodistribution in lung of C57BL/6J mouse harboring mouse B16-Bl6 cells at 9 to 12 MBq, iv after 2 hrs by PET analysis; assay type: ADME, organism-based; conditions: in vivo; method in brief: as §1
Mus musculus [6] = assay: Biodistribution in cecum of C57BL/6J mouse harboring mouse B16-Bl6 cells at 9 to 12 MBq, iv after 1 hr by PET analysis; assay type: ADME, organism-based, Caecum; conditions: in vivo; method in brief: as §1
[7] = Octanol-water partition coefficient, log D of the compound at pH 7.4; assay type: physicochemical
Method in brief: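 About 74 kBq radiotracer was shaken in PBS pH 7.4 / octanol (1:1 mL), vortexed 1 min three times at room temperature, then centrifuged (3,000 rpm, 5 min). Both phases were gamma-counted. Three independent experiments in duplicate.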

Spleen [8] = assay: Biodistribution in spleen of C57BL/6J mouse harboring mouse B16-Bl6 cells at 9 to 12 MBq, iv after 1 hr by PET analysis; assay type: ADME, organism-based; conditions: in vivo; method in brief: as §1
Mus musculus [9] = assay: Biodistribution in small intestine of C57BL/6J mouse harboring mouse B16-Bl6 cells at 9 to 12 MBq, iv after 1 hr by PET analysis; assay type: ADME, organism-based; conditions: in vivo; method in brief: as §1
[10] = Stability of the compound in eyes of C57BL/6J mouse harboring mouse B16-Bl6 cells assessed as unchanged drug level at 18 MBq, iv after 1 hr; assay type: ADME, organism-based, Eye; conditions: read-out: Stability
Method in brief: (§2)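 Metabolite analysis in six B16Bl6 tumour-bearing mice given 18 MBq iv, killed at 30 min, 1 h or 2 h. Plasma (centrifuged) and bladder urine were injected directly. Pooled tumours, eyes and livers were homogenized in MeOH/NH₄OH 99.8:0.2, centrifuged, filtered and concentrated. Samples ran on radio-HPLC (C18, MeOH/H₂O/NH₄OH gradient) in duplicate; result is % unchanged tracer of total radioactivity.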

[11] = Stability of the compound in tumor of C57BL/6J mouse harboring mouse B16-Bl6 cells assessed as unchanged drug level at 18 MBq, iv after 30 mins; assay type: ADME, organism-based, Neoplasm; conditions: read-out: Stability
Liver [12] = assay: Stability of the compound in liver of C57BL/6J mouse harboring mouse B16-Bl6 cells assessed as unchanged drug level at 18 MBq, iv after 2 hrs; assay type: ADME, organism-based; conditions: in vivo; method in brief: as §2
Blood [13] = assay: Stability of the compound in blood of C57BL/6J mouse harboring mouse B16-Bl6 cells assessed as unchanged drug level at 18 MBq, iv after 2 hrs; assay type: ADME, organism-based; conditions: in vivo; method in brief: as §2
[14] = Stability of the compound in liver of C57BL/6J mouse harboring mouse B16-Bl6 cells assessed as unchanged drug level at 18 MBq, iv after 1 hr; assay type: ADME, organism-based; conditions: read-out: Stability; method in brief: as §2
[15] = Stability of the compound in tumor of C57BL/6J mouse harboring mouse B16-Bl6 cells assessed as unchanged drug level at 18 MBq, iv after 2 hrs; assay type: ADME, organism-based, Neoplasm; conditions: read-out: Stability; method in brief: as §2
[16] = Stability of the compound in eyes of C57BL/6J mouse harboring mouse B16-Bl6 cells assessed as unchanged drug level at 18 MBq, iv after 2 hrs; assay type: ADME, organism-based, Eye; conditions: read-out: Stability; method in brief: as §2
[17] = Stability of the compound in urine of C57BL/6J mouse harboring mouse B16-Bl6 cells assessed as unchanged drug level at 18 MBq, iv after 2 hrs; assay type: ADME, organism-based; conditions: in vivo; method in brief: as §2
[18] = Stability of the compound in urine of C57BL/6J mouse harboring mouse B16-Bl6 cells assessed as unchanged drug level at 18 MBq, iv after 1 hr; assay type: ADME, organism-based; conditions: read-out: Stability; method in brief: as §2

Drug uptake (Liver [1]) [% ID/g]	Drug uptake (Blood [2]) [% ID/g]	Drug uptake (Spleen [3]) [% ID/g]	Drug uptake (Stomach) [% ID/g]	Drug uptake (Zone of skin) [% ID/g]	Ratio (Mus musculus [4])	Drug uptake (Mus musculus [5]) [% ID/g]	Drug uptake (Lung) [% ID/g]	Drug uptake (Mus musculus [6]) [% ID/g]	logD [7]	Drug uptake (Spleen [8]) [% ID/g]	Drug uptake (Mus musculus [9]) [% ID/g]	Structure (SMILES)	also measured
2.6	1.15	2.35	5.87	1.47	2.16	6.76	1.72	6.37	0.95	2.35	16.68	CCN(CCNC(=O)c1cnc2cc(I)ccc2n1)CCOCCOCCOCCOCCOCCOCCOCC[18F]	–
1.99	1.42	1.87	4.41	1.05	3.7	11.55	1.65	7.27	1.52	3.72	7.58	CCN(CCNC(=O)c1cnc2cc(I)ccc2n1)CCOCCOCCOCC[18F]	remaining at 1 h [10]: > 99%; remaining at 0.5 h [11]: > 99%; Stability (Liver [12]): Unstable; Stability (Blood [13]): Unstable; remaining at 1 h [14]: 8%; remaining at 2 h [15]: > 99%; remaining at 2 h [16]: > 99%; Stability [17]: Unstable; remaining at 1 h [18]: 0.1%
